# Results from ChEMBL document CHEMBL1128718, “2-Substituted penems with amino acid-related side chains: synthesis and antibacterial activity of a new series of beta-lactam antibiotics” (1995).
# Tests used:
# Assay type in all cases: functional
# [1] = system: Aeromonas; assay: In Vitro Anti Bacterial Activity (MIC90) against 90% of tested clinical Isolates of Aeromonas species(21)
# Procedure, shortened: (§1)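 Over 500 clinical isolates tested in total; the line gives the isolate count. MIC90 for aerobes by dilution in Mueller Hinton 2 medium, inoculum 10⁴ cells/mL, incubated 24 h at 37 °C.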
# [2] = system: Acinetobacter calcoaceticus subsp. anitratus; assay: In Vitro Anti Bacterial Activity (MIC90) against 90% of tested clinical Isolates of Acinetobacter anitratus(20); procedure, shortened: as §1
# [3] = system: Moraxella catarrhalis; assay: In Vitro Anti Bacterial Activity (MIC90) against 90% of tested clinical Isolates of Branhamella catarrhalis(27)
# [4] = system: Bacteroides fragilis; assay: In Vitro Anti Bacterial Activity (MIC90) against 90% of tested clinical Isolates of Bacteroides fragilis(15)
# Procedure, shortened: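 Anaerobic clinical isolates. MIC90 by dilution in Wilkins-Chalgren agar, inoculum 10⁵ cells/mL, incubated 24–48 h at 37 °C.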
# [5] = system: Clostridium perfringens; assay: In Vitro Anti Bacterial Activity (MIC90) against 90% of tested clinical Isolates of Clostridium perfringens(27)
# Procedure, shortened: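 MIC90 over clinical isolates of this anaerobic species, taken from the MIC distribution. Anaerobes were tested on Wilkins-Chalgren agar with an inoculum of 10⁵ cells/mL and incubated 24–48 h at 37 °C.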
# [6] = system: Citrobacter freundii; assay: In Vitro Anti Bacterial Activity (MIC90) against 90% of tested clinical Isolates of Citrobacter freundii(20); procedure, shortened: as §1
# [7] = system: Enterococcus faecalis; assay: In Vitro Anti Bacterial Activity (MIC90) against 90% of tested clinical Isolates of Enterococcus faecalis(47); procedure, shortened: as §1
# [8] = system: Enterococcus faecium; assay: In Vitro Anti Bacterial Activity (MIC90) against 90% of tested clinical Isolates of Enterococcus faecium(47); procedure, shortened: as §1
# [9] = system: Enterococcus faecalis; assay: In Vitro antibacterial activity against (Ef) Enterococcus faecalis ATCC 29212
# Procedure, shortened: (§2)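 Panel of standard ATCC strains plus modified strains: methicillin-resistant, hyperpermeable, β-lactamase-producing (TEM1, TEM2, SHV) and β-lactamase-lacking. MIC determined in Mueller Hinton 2 medium, inoculum 10⁴ cells/mL, incubated 24 h at 37 °C.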
# [10] = system: Escherichia coli; assay: In Vitro Anti Bacterial Activity (MIC90) against 90% of tested clinical Isolates of Escherichia coli; procedure, shortened: as §1
# [11] = system: Klebsiella aerogenes; assay: In Vitro Anti Bacterial Activity (MIC90) against 90% of tested clinical Isolates of Enterobacter aerogenes(19); procedure, shortened: as §1
# [12] = system: Escherichia coli; assay: In Vitro antibacterial activity against (Ec L) Escherichia coli […] strain; procedure, shortened: as §2
# [13] = system: Escherichia coli; assay: In Vitro antibacterial activity against (Ec SHV) Escherichia coli […] strain; procedure, shortened: as §2
# [14] = system: Escherichia coli; assay: In Vitro antibacterial activity against (Ec TEM1) Escherichia coli […] strain; procedure, shortened: as §2
# [15] = system: Escherichia coli; assay: In Vitro antibacterial activity against (Ec TEM2) Escherichia coli […] strain; procedure, shortened: as §2
# [16] = system: Escherichia coli; assay: In Vitro antibacterial activity against (Ec) Escherichia coli ATCC 25922; procedure, shortened: as §2
# [17] = system: Haemophilus influenzae; assay: In Vitro Anti Bacterial Activity (MIC90) against 90% of tested clinical Isolates of Haemophilus Influenzae(21)
# Procedure, shortened: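 Clinical isolates. MIC90 in Haemophilus Test Medium Base plus Haemophilus Test Medium Supplement, inoculum 10⁴ cells/mL, incubated 24–48 h at 37 °C.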
# [18] = system: Klebsiella pneumoniae; assay: In Vitro Anti Bacterial Activity (MIC90) against 90% of tested clinical Isolates of Klebsiella pneumoniae(20); procedure, shortened: as §1
# [19] = system: Listeria monocytogenes; assay: In Vitro Anti Bacterial Activity (MIC90) against 90% of tested clinical Isolates of Listeria monocytogenes (20); procedure, shortened: as §1
# [20] = system: Pseudomonas aeruginosa; assay: In Vitro antibacterial activity against (Pa G242) hyperpermeable Pseudomonas aeruginosa strain; procedure, shortened: as §2
# [21] = system: Pseudomonas aeruginosa; assay: In Vitro antibacterial activity against (Pa) Pseudomonas aeruginosa ATCC 27853; procedure, shortened: as §2
# [22] = system: Pseudomonas aeruginosa; assay: In Vitro antibacterial activity against (Pa) hyperpermeable Pseudomonas aeruginosa […] strain; procedure, shortened: as §2
# [23] = system: Pseudomonas aeruginosa; assay: In Vitro Anti Bacterial Activity (MIC90) against 90% of tested clinical Isolates of Pseudomonas aeruginosa(11); procedure, shortened: as §1
# [24] = system: Staphylococcus epidermidis; assay: In Vitro Anti Bacterial Activity (MIC90) against 90% of tested clinical Isolates of Staphylococcus epidermidis (13); procedure, shortened: as §1
# [25] = system: Streptococcus agalactiae; assay: In Vitro Anti Bacterial Activity (MIC90) against 90% of tested clinical Isolates of Streptococcus agalactiaeB(21)
# [26] = system: Staphylococcus aureus; assay: In Vitro Anti Bacterial Activity (MIC90) against 90% of tested clinical Isolates of Staphylococcus aureus MS (6); procedure, shortened: as §1
# [27] = system: Staphylococcus aureus; assay: In Vitro Anti Bacterial Activity (MIC90) against 90% of tested clinical Isolates of Staphylococcus aureus MV (20)
# [28] = system: Staphylococcus aureus; assay: In vitro antibacterial activity against Sa MR(I) heterogeneous methicillin resistant Staphylococcus aureus
# Procedure, shortened: (§3)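 MIC was determined in Mueller Hinton 2 medium with an inoculum of 10⁴ cells/mL and incubation for 24 h at 37 °C. Strains: Sa(I) is S. aureus ATCC 29213; Sa MR(I) is a heterogeneous methicillin-resistant S. aureus; Sa MR(II) is a homogeneous methicillin-resistant S. aureus.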
# [29] = system: Staphylococcus aureus; assay: In vitro antibacterial activity against Sa MR(II) homogeneous methicillin resistant Staphylococcus aureus; procedure, shortened: as §3
# [30] = system: Staphylococcus aureus; assay: In vitro antibacterial activity against Sa(I) Staphylococcus aureus ATCC 29213; procedure, shortened: as §3
# [31] = system: Staphylococcus aureus; assay: In vitro antibacterial activity against Sa(II) Staphylococcus aureus ATCC 25923; procedure, shortened: as §2
# [32] = system: Streptococcus pyogenes; assay: In Vitro Anti Bacterial Activity (MIC90) against 90% of tested clinical Isolates of Streptococcus pyogenes(31)
# [33] = system: Streptococcus pneumoniae; assay: In Vitro Anti Bacterial Activity (MIC90) against 90% of tested clinical Isolates of Streptococcus pneumoniae (23)
# [34] = system: Yersinia sp.; assay: In Vitro Anti Bacterial Activity (MIC90) against 90% of tested clinical Isolates of Yersinia species(20); conditions: Yersinia sp. (in: enterobacteria)
# [35] = system: Stenotrophomonas maltophilia; assay: In Vitro Anti Bacterial Activity (MIC90) against 90% of tested clinical Isolates of Xanthomonas maltophilia(9); procedure, shortened: as §1
# [36] = system: Escherichia coli; assay: In Vitro antibacterial activity against (Ec DC2) hyperpermeable Escherichia coli strain; procedure, shortened: as §2
# [37] = system: Morganella morganii; assay: In Vitro Anti Bacterial Activity (MIC90) against 90% of tested clinical Isolates of Morganella morganii(10); procedure, shortened: as §1
# [38] = system: Proteus vulgaris; assay: In Vitro Anti Bacterial Activity (MIC90) against 90% of tested clinical Isolates of Proteus vulgaris(10); procedure, shortened: as §1
# [39] = system: Providencia stuartii; assay: In Vitro Anti Bacterial Activity (MIC90) against 90% of tested clinical Isolates of Providencia stuartii(10); procedure, shortened: as §1
# [40] = system: Providencia rettgeri; assay: In Vitro Anti Bacterial Activity (MIC90) against 90% of tested clinical Isolates of Providencia rettgeri(10); procedure, shortened: as §1
# [41] = system: Proteus mirabilis; assay: In Vitro Anti Bacterial Activity (MIC90) against 90% of tested clinical Isolates of Proteus mirabilis(16); procedure, shortened: as §1
smiles,measurement,setting,value
C[C@@H](O)[C@H]1C(=O)N2C(C(=O)O)=C(CN3CCC[C@@H]3C(N)=O)S[C@H]12,MIC90,[1],0.25 µg/mL
same,MIC90,[2],32 µg/mL
same,MIC90,[3],2 µg/mL
same,MIC90,[4],16 µg/mL
same,MIC90,[5],1 µg/mL
same,MIC90,[6],1 µg/mL
same,MIC90,[7],32 µg/mL
same,MIC90,[8],> 64 µg/mL
same,MIC,[9],16 µg/mL
same,MIC90,[10],1 µg/mL
same,MIC90,[11],16 µg/mL
same,MIC,[12],1 µg/mL
same,MIC,[13],1 µg/mL
same,MIC,[14],1 µg/mL
same,MIC,[15],1 µg/mL
same,MIC,[16],1 µg/mL
same,MIC90,[17],2 µg/mL
same,MIC90,[18],1 µg/mL
same,MIC90,[19],2 µg/mL
same,MIC,[20],1 µg/mL
same,MIC,[21],32 µg/mL
same,MIC,[22],0.25 µg/mL
same,MIC90,[23],> 64 µg/mL
same,MIC90,[24],0.12 µg/mL
same,MIC90,[25],0.12 µg/mL
same,MIC90,[26],0.06 µg/mL
same,MIC90,[27],8 µg/mL
same,MIC,[28],0.12 µg/mL
same,MIC,[29],4 µg/mL
same,MIC,[30],0.06 µg/mL
same,MIC,[31],0.015 µg/mL
same,MIC90,[32],0.5 µg/mL
same,MIC90,[33],0.5 µg/mL
same,MIC90,[34],1 µg/mL
same,MIC90,[35],> 64 µg/mL
same,MIC,[36],0.5 µg/mL
C[C@@H](O)[C@H]1C(=O)N2C(C(=O)O)=C(CN3CCCCC3C(N)=O)S[C@H]12 (stereo not given in full),MIC,[9],16 µg/mL
same,MIC,[12],1 µg/mL
same,MIC,[13],2 µg/mL
same,MIC,[14],1 µg/mL
same,MIC,[15],2 µg/mL
same,MIC,[16],1 µg/mL
same,MIC,[20],1 µg/mL
same,MIC,[21],> 64 µg/mL
same,MIC,[22],4 µg/mL
same,MIC,[28],0.12 µg/mL
same,MIC,[29],2 µg/mL
same,MIC,[30],0.12 µg/mL
same,MIC,[31],0.06 µg/mL
same,MIC,[36],1 µg/mL
C[C@@H](O)[C@H]1C(=O)N2C(C(=O)O)=C(CN(C)CC(N)=O)S[C@H]12,MIC90,[1],1 µg/mL
same,MIC90,[2],16 µg/mL
same,MIC90,[3],0.25 µg/mL
same,MIC90,[4],2 µg/mL
same,MIC90,[5],0.5 µg/mL
same,MIC90,[6],1 µg/mL
same,MIC90,[7],8 µg/mL
same,MIC90,[8],> 64 µg/mL
same,MIC,[9],4 µg/mL
same,MIC90,[10],0.25 µg/mL
same,MIC90,[11],8 µg/mL
same,MIC,[12],0.25 µg/mL
same,MIC,[13],0.5 µg/mL
same,MIC,[14],0.25 µg/mL
same,MIC,[15],0.5 µg/mL
same,MIC,[16],0.25 µg/mL
same,MIC90,[17],2 µg/mL
same,MIC90,[18],0.5 µg/mL
same,MIC90,[19],0.5 µg/mL
same,MIC90,[37],2 µg/mL
same,MIC,[20],4 µg/mL
same,MIC,[21],> 64 µg/mL
same,MIC,[22],0.5 µg/mL
same,MIC90,[38],2 µg/mL
same,MIC90,[39],2 µg/mL
same,MIC90,[40],2 µg/mL
same,MIC90,[41],1 µg/mL
same,MIC90,[23],> 64 µg/mL
same,MIC90,[24],0.015 µg/mL
same,MIC90,[25],0.06 µg/mL
same,MIC90,[26],0.0075 µg/mL
same,MIC90,[27],4 µg/mL
same,MIC,[28],0.06 µg/mL
same,MIC,[29],1 µg/mL
same,MIC,[30],0.06 µg/mL
same,MIC,[31],0.015 µg/mL
same,MIC90,[32],0.06 µg/mL
same,MIC90,[33],0.06 µg/mL
same,MIC90,[34],0.5 µg/mL
same,MIC90,[35],> 64 µg/mL
same,MIC,[36],0.25 µg/mL
C[C@@H](O)[C@H]1C(=O)N2C(C(=O)O)=C(CN(C)CC(=O)N3CCN(C)CC3)S[C@H]12,MIC,[9],16 µg/mL
same,MIC,[12],1 µg/mL
same,MIC,[13],1 µg/mL
same,MIC,[14],1 µg/mL
same,MIC,[15],1 µg/mL
same,MIC,[16],0.5 µg/mL
same,MIC,[20],1 µg/mL
same,MIC,[21],> 64 µg/mL
same,MIC,[22],4 µg/mL
same,MIC,[28],0.5 µg/mL
same,MIC,[29],4 µg/mL
same,MIC,[30],0.25 µg/mL
same,MIC,[31],0.25 µg/mL
same,MIC,[36],1 µg/mL
